As a reminder, the IC50 is the midpoint of a concentration-inhibition curve. As a reminder, the inhibition is how much of the control response was suppressed. Broadly, the Ki is a measure of affinity in units of concentration, obtained from inhibition or displacement.

The text below walks through data of ChEMBL document CHEMBL2057126, “Discovery of new inhibitors of Cdc25B dual specificity phosphatases by structure-based virtual screening” (J Med Chem, 2012).

Assay [1] is described as follows: Inhibition of Cdc25. Also on record: species or system Homo sapiens.
Assay [2] deals with T1, M-phase inducer phosphatase 1 (Homo sapiens) (UniProt P30304).
T1 sequence (whole entry): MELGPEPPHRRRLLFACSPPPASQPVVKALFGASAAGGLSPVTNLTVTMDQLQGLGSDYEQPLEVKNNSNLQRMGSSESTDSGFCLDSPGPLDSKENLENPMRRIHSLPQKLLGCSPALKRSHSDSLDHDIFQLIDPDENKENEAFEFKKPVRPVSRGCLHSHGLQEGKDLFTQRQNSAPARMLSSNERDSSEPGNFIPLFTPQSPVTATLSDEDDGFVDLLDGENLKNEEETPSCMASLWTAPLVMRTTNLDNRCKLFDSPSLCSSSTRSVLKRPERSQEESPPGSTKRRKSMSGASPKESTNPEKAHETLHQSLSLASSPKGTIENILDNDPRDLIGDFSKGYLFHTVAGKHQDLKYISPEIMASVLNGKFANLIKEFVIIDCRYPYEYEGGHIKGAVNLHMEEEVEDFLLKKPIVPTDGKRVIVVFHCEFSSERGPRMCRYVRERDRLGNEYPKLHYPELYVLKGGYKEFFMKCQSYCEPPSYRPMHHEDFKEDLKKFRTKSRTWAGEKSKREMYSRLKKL
Nature of the assay: Inhibition of recombinant phosphatase activity of Cdc25A catalytic domain expressed in Escherichia coli BL21(DE3) using OMFP as substrate at 100 uM after 15 mins by fluorimetric assay.

Assay [3] deals with MCF7. Nature of the assay: Cell cycle arrest in human MCF7 cells assessed as accumulation at S phase at 200 uM after 24 hrs by propidium iodide staining-based flow cytometry (reference value: 9.35%). The format is functional. A general note: A flow cytometer gives signals particle by particle.
For assay [4], the system named is MCF7. Nature of the assay: Cell cycle arrest in human MCF7 cells assessed as accumulation at S phase at 200 uM after 48 hrs by propidium iodide staining-based flow cytometry (reference value: 14.5 +/- 0.01%). The format is functional.
Assay [5] addresses T2, M-phase inducer phosphatase 1 (Homo sapiens, UniProt P30304).
T2 sequence (P30304 whole entry): T1 sequence (whole entry)
Nature of the assay: Inhibition of recombinant phosphatase activity of Cdc25A catalytic domain expressed in Escherichia coli BL21(DE3) using OMFP as substrate by Lineweaver-Burk plot analysis. The procedure, abridged:
(§1)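 Purified recombinant Cdc25A catalytic domain; phosphatase activity measured as OMFP hydrolysis versus inhibitor concentration to derive IC50, with Ki calculated from kinetic measurements. Results are averages ± SD of three determinations.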

In the next assay the test system is K562. Nature of the assay: Growth inhibition against human K562 cells expressing Cdc25A-C assessed as cell viability at 200 uM after 72 hrs by MTS assay. The format is functional, cell-based. In outline: (§2)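 MCF-7 breast, PC-3 prostate and K562 leukaemia cells treated 72 h with inhibitor or DMSO vehicle control, then cell viability measured. Values are mean ± SD of three experiments; significance by Student's t test, p ≤ 0.05.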
Background: Tetrazolium dyes change colour on reduction, which living cells bring about.

In assay [6] the target is T3, M-phase inducer phosphatase 2 (Homo sapiens, UniProt P30305).
T3 sequence (P30305 whole entry): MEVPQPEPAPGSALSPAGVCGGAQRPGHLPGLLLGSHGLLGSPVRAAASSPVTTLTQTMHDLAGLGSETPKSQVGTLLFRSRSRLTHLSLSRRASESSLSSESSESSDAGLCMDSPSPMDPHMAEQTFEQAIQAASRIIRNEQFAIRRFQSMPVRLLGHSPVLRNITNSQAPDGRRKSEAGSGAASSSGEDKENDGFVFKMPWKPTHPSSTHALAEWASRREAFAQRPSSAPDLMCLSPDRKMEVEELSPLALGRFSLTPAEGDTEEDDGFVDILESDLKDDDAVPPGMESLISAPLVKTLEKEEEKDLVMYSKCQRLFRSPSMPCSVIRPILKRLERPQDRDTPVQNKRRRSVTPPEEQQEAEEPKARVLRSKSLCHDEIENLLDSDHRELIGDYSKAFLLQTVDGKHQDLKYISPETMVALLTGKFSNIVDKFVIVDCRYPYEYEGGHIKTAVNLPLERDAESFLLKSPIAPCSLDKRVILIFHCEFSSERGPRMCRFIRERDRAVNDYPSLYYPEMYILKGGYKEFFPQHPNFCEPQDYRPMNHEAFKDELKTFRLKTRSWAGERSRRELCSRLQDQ
Nature of the assay: (§3) Inhibition of recombinant phosphatase activity of Cdc25B catalytic domain expressed in Escherichia coli BL21(DE3) using OMFP as substrate by spectrofluorimetric analysis.

For assay [7], the target named is T4, M-phase inducer phosphatase 2 (Homo sapiens) (UniProt P30305).
T4 sequence (whole entry): T3 sequence (P30305 whole entry)
The description is as §3.

The target of assay [8] is T2, M-phase inducer phosphatase 1. Nature of the assay: Inhibition of recombinant phosphatase activity of Cdc25A catalytic domain expressed in Escherichia coli BL21(DE3) using OMFP as substrate by spectrofluorimetric analysis. The procedure, abridged:
as §1

For assay [9], the system named is MCF7. Nature of the assay: Cell cycle arrest in human MCF7 cells assessed as accumulation at G2/M phase at 200 uM after 48 hrs by propidium iodide staining-based flow cytometry (reference value: 21 +/- 0.04%). It counts as functional.
For assay [10], the system named is MCF7. Nature of the assay: Cell cycle arrest in human MCF7 cells assessed as accumulation at G2/M phase at 200 uM after 24 hrs by propidium iodide staining-based flow cytometry (reference value: 9.4 +/- 0.04%). It counts as functional.
The subject of another assay is PC-3. Nature of the assay: Growth inhibition against human PC3 cells expressing Cdc25A-C assessed as cell viability at 200 uM after 72 hrs by MTS assay. The format is functional, cell-based. In outline:
as §2

Assay [11] concerns the target T5, M-phase inducer phosphatase 3 (Homo sapiens) (UniProt P30307).
T5 sequence (whole entry): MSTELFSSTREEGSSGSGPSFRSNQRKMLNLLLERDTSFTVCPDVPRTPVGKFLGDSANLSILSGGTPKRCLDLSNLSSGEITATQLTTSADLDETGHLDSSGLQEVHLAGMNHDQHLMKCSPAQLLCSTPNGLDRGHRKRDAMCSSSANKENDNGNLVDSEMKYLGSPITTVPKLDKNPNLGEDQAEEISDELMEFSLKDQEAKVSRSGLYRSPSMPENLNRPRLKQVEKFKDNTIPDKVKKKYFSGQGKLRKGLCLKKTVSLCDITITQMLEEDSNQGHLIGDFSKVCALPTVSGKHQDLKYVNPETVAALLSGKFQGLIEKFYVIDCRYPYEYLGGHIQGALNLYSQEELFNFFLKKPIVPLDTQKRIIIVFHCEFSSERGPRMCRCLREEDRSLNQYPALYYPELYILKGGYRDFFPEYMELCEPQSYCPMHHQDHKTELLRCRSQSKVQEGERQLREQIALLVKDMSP
Nature of the assay: Inhibition of recombinant phosphatase activity of Cdc25C catalytic domain expressed in Escherichia coli BL21(DE3) using OMFP as substrate at 100 uM after 15 mins by fluorimetric assay.

Assay [12] concerns MCF7. Nature of the assay: Cell cycle arrest in human MCF7 cells assessed as accumulation at G1 phase at 200 uM after 24 hrs by propidium iodide staining-based flow cytometry (reference value: 81.3 +/- 0.01%). The format is functional.
The target in assay [13] is T3, M-phase inducer phosphatase 2. Nature of the assay: Competitive inhibition of recombinant phosphatase activity of Cdc25B catalytic domain expressed in Escherichia coli BL21(DE3) using OMFP as substrate by Lineweaver-Burk plot analysis.
The test system of assay [14] is MCF7. Nature of the assay: Growth inhibition against human MCF7 cells expressing Cdc25A-C assessed as cell viability at 200 uM after 72 hrs by MTS assay. It counts as functional, cell-based. The procedure, abridged:
as §2

Assay [15] has as its target T4, M-phase inducer phosphatase 2 (Homo sapiens). Conditions: K562, 200 uM.
The subject of assay [16] is MCF7. Nature of the assay: Cell cycle arrest in human MCF7 cells assessed as accumulation at G1 phase at 200 uM after 48 hrs by propidium iodide staining-based flow cytometry (reference value: 64.5 +/- 0.02%). It counts as functional.
Assay [17] addresses T4, M-phase inducer phosphatase 2 (Homo sapiens). Nature of the assay: Inhibition of recombinant phosphatase activity of Cdc25B catalytic domain expressed in Escherichia coli BL21(DE3) using OMFP as substrate at 100 uM after 15 mins by fluorimetric assay.

The structures appear in SMILES notation. Active and inactive are the calls of the source. The rule behind the calls is not given here.

As for `Cc1nc2c(s1)C(=O)C=C(NCCCN(C)CCCNC1=CC(=O)c3nc(-c4cc(F)ccc4F)oc3C1=O)C2=O`, in assay [1], the 50% inhibitory concentration (IC50) is 0.02 µM.

Consider `O=C(O)c1ccc(C(=O)c2ccccc2C(=O)O)cc1C(=O)O`, for which the inhibition in assay [2] was 80%; in [7] it was “Dose-dependent effect”; in assay [11], 63%; in assay [17], 80%. Moreover, the Activity is recorded as 14.1% with MCF7 [3]; 1.6% with MCF7 [4]; 1.4% with MCF7 [9]; 26.6% in the assay on MCF7 [10]; 59.1% in the assay with MCF7 [12]; 97% in the assay with MCF7 [16]. Further, the results for the Ki in assay [5] and in assay [13] were 2.3 µM and 5.3 µM, respectively. Moreover, the “growth inhibition (GI)” value in the assay with K562, in the assay on PC-3 and in the assay on MCF7 [14] was “Active” each time. Also, the results for the half-inhibitory concentration (IC50) in assay [6] and in [8] were 17.5 µM and 6 µM, respectively. Besides, in [15], the inhibition entry was “Active”.
